Data reported in the EternaBench riboswitch data.

Tested on: MS2 coat protein
Assay: apparent Kd, MS2 coat protein; higher = weaker binding; RNA-MaP array
In short: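 Apparent Kd was taken as the median of binding curves fitted cluster by cluster. The designed RNAs were made by transcription of sequenced DNA templates on an Illumina sequencing chip and exposed to fluorescently labeled MS2 coat protein (1.5 nM to 3 μM) at room temperature, with or without input ligand, for 0.8–1.5 h at the lowest and 10–20 min at the highest concentrations. Any design measured on fewer than 10 clusters was left out.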

[1] = designed as: ON switch for flavin mononucleotide, no ligand
[2] = ligand present: flavin mononucleotide, designed as: ON switch for flavin mononucleotide
[3] = designed as: OFF switch for flavin mononucleotide, no ligand
[4] = ligand present: flavin mononucleotide, designed as: OFF switch for flavin mononucleotide

Row | Sequence | apparent Kd [1] [nM] | apparent Kd [2] [nM] | apparent Kd [3] [nM] | apparent Kd [4] [nM] | other results
1 | CUAGGCGUGCAGAAGGCGGAAAUAUUUCGUGGCCGAGGAUAUGCUGAUAUAUCGCAAGUGACAUGAGGAUCACCCAUGUGUCUA | 16.6 | 14.2 |  |  | 
2 | CUAGUGUGAGGAUAUGAGUCAACCUUUUAGUUCUAAGGAGAUCAGAAGGCACAUGAGGAUCACCCAUGUCAGAA |  |  | 33.4 | 84 | 
3 | UCGCCGCUGGAGACAUGAGGAUCACCCAUGUGGUCUUUCGUAAGAAGGUGCCUAUAGAACUUUUGCAAGGAUAUUACGCCGGAG |  |  | 217 | 113 | 
4 | AGCUGGGCUGAGAAGGCGUAUCGCUGUUAAGUGACAUGAGGAUCACCCAUGUAAUUACGAGGCUACGAGGAUAUCAACUAUGGA | 35.1 | 15.5 |  |  | 
5 | AUUACAGACUACGGCGAUACAUGAGGAUCACCCAUGUCGAGUUAGGAUAUGCAACAAUACGGCCUGCAGAAGGAACCAAGAGGG |  |  | 35.1 | 32.3 | 
6 | GGCCUCACAUGAGGAUCACCCAUGUUACUACUUGUUCGAUUGGAGGAUAUCUCUAGAAUUUACUGAGAGAAGGCCAAUAUGGGA |  |  | 236 | 191 | 
7 | ACCCAACAUGAGGAUCACCCAUGUGCAUGCCUCGGAGGAUAUGACCUCAUUCAUCUUUGAUCAGAAGGCCGAUCGC | 113 | 26 |  |  | 
8 | UCAGGACAUGAGGAUCACCCAUGUUGUCAAACCAAAGGAUAUAGGCUGAUCGAAAGAGAACUAGAAGGUUGCGAUU | 20.1 | 15.6 |  |  | 
9 | GAUACAUGAGGAUCACCCAUGUGGGAAAUUCAUCUCAUUAAGAAGGAUAUGCAUCUAAAACUGGAGCAGAAGGUCUGUAUCCCG |  |  | 87 | 55.9 | 
10 | GAGCGACUAUGAGAUUGGACAUGAGGAUCACCCAUGUGAGACAGAAGGGCCUUGGCGCCCGUGAGGCAGGAUAUGUACCAAGCA | 27.4 | 19.6 |  |  | 
11 | CGGGAACGAUAUGAUACCAGCCUGCGAAAGAAUGCUUAGUACAUGAGGAUCACCCAUGUAGGCCCUUGGCAGCAUCGACUCAAGU |  |  |  |  | apparent Kd (designed as: OFF switch for theophylline, no ligand): 14.8 nM; apparent Kd (ligand present: theophylline, designed as: OFF switch for theophylline): 19.7 nM
12 | CAUGGAUAAGGAUAUACAUGAGGAUCACCCAUGUAUAGAAGGAUACAAAGAUAAGAAUGUAGAAGGUAUUGGUU |  |  | 9.75 | 8.44 | 
13 | GUGCCAAAAGAGGAUAUAUUGACGAUGAUUCGCAUAGAAGGCUUUACAUGAGGAUCACCCAUGUGGGAGUGAUC |  |  | 614 | 184 | 
14 | UUACGGCAAGGAUAUACAUGAGGAUCACCCAUGUACUCUUUAUAAAUUAGUCAGCAUGGUAGAAGGUGCCGCUA |  |  | 9.04 | 11 | 
15 | GAUAAAGUAGGAUAUACAUGAGGAUCACCCAUGUAGAGAGGAGAGCGUGCGAGAACCAGUAGAAGGACUAAACA |  |  | 13.9 | 12.4 | 
16 | AAACAUGCGUGAGAGGAUAUGUCAUUAAUAACAUGAGGAUCACCCAUGUUCGAUGAUUGAAAUAAACAGAAGGCUCCGGUCUGUAA | 27 | 18.7 |  |  | 
17 | GUCUAAGGCCAAGGAUAUUGCGUACUUGCGGAUGAUAGUAGAAAACAUGAGGAUCACCCAUGUCACAAGAAGGUGGUCCUGGGA |  |  | 323 | 176 | 
18 | UUAUGUCGGUAGGAUAUUAGACGUGGUUAUACGUAAGAAGGACCAACAUGAGGAUCACCCAUGUGAGAUAGUUC |  |  | 14.4 | 24.7 | 
19 | ACUCCCGCAGAAGGAUAUCCUGACUGAACGAUCGACAUGAGGAUCACCCAUGUGUCUCCGUCGAGGGAGAAGGUCUGCUGUGAC | 18.7 | 7.98 |  |  | 
20 | AUUAACAUGAGGAUCACCCAUGUUCUCACACGAGGACCGGUACGGCCGCCACUCGGUUUGGUAUUGGUCACUAGGCAGUUAGGAG |  |  |  |  | apparent Kd (designed as: ON switch for tryptophan, no ligand): 15.9 nM; apparent Kd (ligand present: tryptophan, designed as: ON switch for tryptophan): 17.6 nM
21 | AAUAUAAACGUCAGGAUAUUCACGAUAAACAAAUAGAAGAAGGGACAUGAGGAUCACCCAUGUAAACAUGAGUA |  |  | 11.6 | 18.3 | 
22 | AGAGAGUCAGGAUAUAAAUAUAAAGAGAUAAAGCAAACAAUUUAGAAGGGACAUGAGGAUCACCCAUGUGAUAA |  |  | 13.6 | 12.7 | 
23 | GUAAGACAAGGCAAGGAUAUGCCCUAAUGGACAUGAGGAUCACCCAUGUGGUUGCAUAAUCAAAAGCAGAAGGUGCUACAACACGG | 48.3 | 38.8 |  |  | 
